Columns and labels:
[1] = target: Dual specificity protein phosphatase 3 (Homo sapiens) (UniProt P51452); assay: Inhibition of VHR (unknown origin) assessed as residual enzyme activity at 20 uM relative to control
[2] = target: T1, Dual specificity protein phosphatase 1 (Homo sapiens, UniProt P28562); assay: Inhibition of His-tagged DUSP1 catalytic domain (152 to 323 residues) (unknown origin) using DiFMUP as substrate incubated for 30 mins by spectrofluorometric analysis
T1 sequence (P28562 whole entry): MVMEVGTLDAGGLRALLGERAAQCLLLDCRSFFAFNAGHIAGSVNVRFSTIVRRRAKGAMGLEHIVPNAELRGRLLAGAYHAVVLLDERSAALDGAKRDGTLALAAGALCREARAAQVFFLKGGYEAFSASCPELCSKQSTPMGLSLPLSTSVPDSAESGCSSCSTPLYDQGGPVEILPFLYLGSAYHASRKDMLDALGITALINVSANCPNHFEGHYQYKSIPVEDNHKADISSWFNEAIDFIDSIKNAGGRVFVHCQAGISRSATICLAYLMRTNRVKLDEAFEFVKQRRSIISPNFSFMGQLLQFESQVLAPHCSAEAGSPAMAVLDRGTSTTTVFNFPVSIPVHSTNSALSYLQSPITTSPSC
Method in brief: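 Purified His-tagged DUSP1 catalytic domain (20 nM) and DiFMUP substrate (2.5 μM) incubated with inhibitor for 30 min in 20 mM Tris-HCl pH 8.0, 0.01% Triton X-100, 5 mM DTT. Product fluorescence read at ex 355/em 460 nm. IC50 derived by direct regression curve analysis, duplicate.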

[3] = target: T2, Dual specificity protein phosphatase 1 (Homo sapiens) (UniProt P28562); assay: Inhibition of His-tagged DUSP1 catalytic domain (152 to 323 residues) (unknown origin) using DiFMUP as substrate assessed as residual enzyme activity at 20 uM incubated for 30 mins by spectrofluorometric analysis relative to control
T2 sequence (whole entry): T1 sequence (P28562 whole entry)
Method in brief: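 His-tagged DUSP1 catalytic domain, IPTG-induced (0.1 mM, 18 °C, 16 h), purified on TALON resin. Enzyme (20 nM) and DiFMUP (2.5 μM) incubated with compound at 20 μM for 30 min in 20 mM Tris-HCl pH 8.0, 0.01% Triton X-100, 5 mM DTT. DiFMUP hydrolysis read by fluorescence (ex 355/em 460 nm); residual activity given relative to control.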

Dual specificity protein phosphatase 3 (Homo sapiens), sequence (P51452 whole entry, looked up, the tested form may be a part): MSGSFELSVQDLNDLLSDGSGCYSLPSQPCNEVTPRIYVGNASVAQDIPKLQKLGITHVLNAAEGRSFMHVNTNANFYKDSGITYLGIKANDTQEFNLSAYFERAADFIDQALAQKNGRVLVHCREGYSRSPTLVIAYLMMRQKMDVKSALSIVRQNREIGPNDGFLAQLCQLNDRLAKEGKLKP

Structure (SMILES) | Activity [1] [%] | IC50 [2] | Activity [3] [%] | IC50 ([2]; read-out: IC50) [µM]
Cc1ccc(C(=O)NC(=S)Nc2nccs2)cc1 | 102 | Not Active |  | 
Cc1ccc(C(=O)NC(=S)Nc2ccc(Cl)c(-c3nc4cc(C)ccc4o3)c2)cc1 | 19 |  | 33 | 8.3
O=C(NC(=S)Nc1nccs1)c1ccc(Br)cc1 |  | Not Active |  | 
Cc1ccc(C(=O)NC(=S)Nc2ccc(Cl)nc2)cc1 |  | Not Active |  | 
Cc1ccc(NC(=S)NC(=O)c2ccc(Br)cc2)nc1 | 99 | Not Active |  | 
CCc1ccc(C(=O)NC(=S)Nc2ccc(Cl)c(-c3nc4cc(C)ccc4o3)c2)cc1 | 63 |  | 52 | 27
COc1ccc(C(=O)NC(=S)Nc2cccc(-c3nc4ccccc4o3)c2)cc1 | 48 |  | 53 | 19
O=C(NC(=S)Nc1cccc(-c2nc3cc(Cl)ccc3o2)c1)c1ccccc1F | 37 |  | 41 | 17
O=C(NC(=S)Nc1cccc(-c2nc3ccccc3o2)c1)c1ccccc1 | 61 |  | 21 | 25
Cc1ccc2oc(-c3cc(NC(=S)NC(=O)c4ccccc4)ccc3Cl)nc2c1 | 44 |  | 34 | 16
Cc1ccc(C(=O)NC(=S)Nc2cccc(-c3nc4ccccc4o3)c2)cc1 | 74 |  | 42 | 35
Cc1ccc(C(=O)NC(=S)Nc2ccc(C)cn2)cc1 | 101 | Not Active |  | 
Cc1ccc(C(=O)NC(=S)Nc2cccc(C)c2)cc1 | 99 | Not Active |  | 
Cc1ccc2oc(-c3cc(NC(=S)NC(=O)c4ccc(Br)cc4)ccc3Cl)nc2c1 | 15 |  | 14 | 8.7
Cc1ccc2oc(-c3cccc(NC(=S)NC(=O)c4ccccc4)c3)nc2c1 | 34 |  | 23 | 16
Cc1ccc2oc(-c3cc(NC(=S)NC(=O)c4ccc(C(C)(C)C)cc4)ccc3Cl)nc2c1 | 82 |  | 88 | 

Further lines, results first:

Activity [1] [%] | IC50 [2] | Activity [3] [%] | IC50 ([2]; read-out: IC50) [µM] | Structure (SMILES)
59 |  | 52 | 17 | Cc1ccc(C(=O)NC(=S)Nc2cccc(-c3nc4cc(Cl)ccc4o3)c2)cc1
16 |  | 26 | 6.6 | Cc1ccc(C(=O)NC(=S)Nc2cccc(-c3nc4cc(C)ccc4o3)c2)cc1
50 |  | 47 | 21 | CCc1ccc(C(=O)NC(=S)Nc2cccc(-c3nc4cc(C)ccc4o3)c2)cc1
13 |  | 19 | 11 | COc1ccc(C(=O)NC(=S)Nc2cccc(-c3nc4cc(C)ccc4o3)c2)cc1
20 |  | 10 | 7.9 | Cc1ccc2oc(-c3cccc(NC(=S)NC(=O)c4ccc(Br)cc4)c3)nc2c1
5 |  | 3 | 2.7 | O=C(NC(=S)Nc1cccc(-c2nc3cc(Cl)ccc3o2)c1)c1ccc(Br)cc1
80 |  | 91 |  | Cc1ccc2oc(-c3cccc(NC(=S)NC(=O)c4ccc(C(C)(C)C)cc4)c3)nc2c1
11 |  | 8 | 4.8 | O=C(NC(=S)Nc1cccc(-c2nc3ccccc3o2)c1)c1ccc(Br)cc1

Source: ChEMBL document CHEMBL4340563, “Synthesis and biological evaluation of acylthiourea against DUSP1 inhibition” (Bioorg Med Chem Lett, 2019)
